The source made the active and inactive calls. The calls are words filed in the database; no cut-off is given here.
Key:
Rattus norvegicus [1] = assay: Antiinflammatory activity against Wistar-Bratislava albino rat assessed as monocyte count at 3.2 mg/kg, ip (Rbv = 7.6+/-0.45%); format: functional; settings: route intraperitoneal
Rattus norvegicus [2] = assay: Antiinflammatory activity against Wistar-Bratislava albino rat assessed as neutrophil count at 3.2 mg/kg, ip (Rbv = 55.6+/-1.32%); format: functional; settings: route intraperitoneal
Rattus norvegicus [3] = assay: Antiinflammatory activity against Wistar-Bratislava albino rat assessed as leukocyte count at 3.2 mg/kg, ip (Rbv = 4952.7+/-436.9 number/mm'3); format: functional; settings: route intraperitoneal
Rattus norvegicus [4] = assay: Antiinflammatory activity against Wistar-Bratislava albino rat assessed as reduction serum nitrate/nitrite concentration at 3.2 mg/kg, ip; format: functional, organism-based; design: dose 3.2 mg/kg
Summary of the method: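 In rats given turpentine oil 0.6 mL/100 g i.m. plus i.p. treatment in 1% carboxymethyl cellulose suspension, serum nitrate was reduced to nitrite with VCl3 in acidic solution. Griess reagents (SULF, NEDD) were then added, and absorbance at 540 nm was read after about 30-45 min incubation.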

Rattus norvegicus [5] = organism: Rattus norvegicus; assay: Induction of phagocytosis in Wistar-Bratislava albino rat PMNC using Escherichia coli suspension assessed as reduction in phagocytosis activity after 30 mins; format: functional
Rattus norvegicus [6] = organism: Rattus norvegicus; assay: Induction of phagocytosis in Wistar-Bratislava albino rat PMNC using Escherichia coli suspension assessed as reduction in phagocytosis index after 30 mins; format: functional
Rattus norvegicus [7] = assay: Antiinflammatory activity against Wistar-Bratislava albino rat assessed as lymphocyte count at 3.2 mg/kg, ip (Rbv = 37+/-2.2%); format: functional; settings: route intraperitoneal

| Structure (SMILES) | Activity (Rattus norvegicus [1]) [%] | Activity (Rattus norvegicus [2]) [%] | Activity (Rattus norvegicus [3]) | Activity (Rattus norvegicus [4]) | Activity (Rattus norvegicus [5]) | Activity (Rattus norvegicus [6]) | Activity (Rattus norvegicus [7]) [%] |
| --- | --- | --- | --- | --- | --- | --- | --- |
| O=C(COc1ccc2c(=O)cc(-c3ccccc3)oc2c1)N/N=C/c1cccc(OCc2csc(-c3ccc(Br)cc3)n2)c1 | 3.28 | 57.43 | 8000 /mm3 | Active | Active | Active | 39.86 |
| Cc1nc(-c2ccccc2)sc1C(=O)COc1ccc(/C=N\NC(=O)Cc2csc(-c3cccc(C(F)(F)F)c3)n2)cc1 | 2 | 78 | 10200 /mm3 | Active | – | Active | 18 |
| Cc1ccc(-c2nc(CC(=O)N/N=C\c3ccc(OCc4csc(-c5ccccc5)n4)cc3)cs2)cc1 | 1.86 | 52.57 | 3271.43 /mm3 | inactive | – | – | 21.43 |
| Cc1ccc(-c2nc(CC(=O)N/N=C\c3ccc(OCC(=O)c4sc(-c5ccccc5)nc4C)cc3)cs2)cc1 | 2.43 | 66 | 8742.85 /mm3 | Active | Active | Active | 32.14 |
| O=C(Cc1csc(-c2cccc(C(F)(F)F)c2)n1)N/N=C\c1ccc(OCc2csc(-c3ccc(Br)cc3)n2)cc1 | 3.14 | 63.14 | 7402.85 /mm3 | inactive | – | – | 32 |
| Cc1ccc(-c2nc(CC(=O)N/N=C\c3ccc(OCc4csc(-c5ccc(Br)cc5)n4)cc3)cs2)cc1 | 2.71 | 68.28 | 7314.28 /mm3 | – | – | – | 28.57 |
| Cc1ccc(-c2nc(CC(=O)N/N=C/c3ccccc3OCc3csc(-c4ccc(Br)cc4)n3)cs2)cc1 | 2.86 | 67.71 | 9300 /mm3 | inactive | – | – | 29.14 |
| Cc1cnc(NC(=O)C2=C(O)c3ccccc3S(=O)(=O)N2C)s1 [MELOXICAM] | 2 | 66.57 | 7660 /mm3 | – | – | – | 32.28 |
| O=C(COc1ccc2c(=O)cc(-c3ccccc3)oc2c1)N/N=C\c1ccc(OCc2csc(-c3ccccc3)n2)cc1 | 3.71 | 76 | 8228.57 /mm3 | inactive | Active | Active | 23.57 |
| O=C(Cc1csc(-c2cccc(C(F)(F)F)c2)n1)N/N=C/c1ccccc1OCc1csc(-c2ccc(Br)cc2)n1 | 2.57 | 68.85 | 7837.14 /mm3 | – | Active | Active | 24.71 |
| O=C(Cc1csc(-c2cccc(C(F)(F)F)c2)n1)N/N=C/c1cccc(OCc2csc(-c3ccccc3)n2)c1 | 2.4 | 61.71 | 9540 /mm3 | – | Active | Active | 32.28 |
| Cc1ccc(-c2nc(CC(=O)N/N=C/c3cccc(OCc4csc(-c5ccccc5)n4)c3)cs2)cc1 | 2.86 | 73.29 | 8620 /mm3 | inactive | – | – | 19.71 |
| O=C(Cc1csc(-c2cccc(C(F)(F)F)c2)n1)N/N=C\c1ccc(OCc2csc(-c3ccccc3)n2)cc1 | 2 | 82.28 | 5664.28 /mm3 | inactive | Active | Active | 20.71 |
| O=C(Cc1csc(-c2cccc(C(F)(F)F)c2)n1)N/N=C/c1cccc(OCc2csc(-c3ccc(Br)cc3)n2)c1 | 2.86 | 70.86 | 6914.28 /mm3 | Active | Active | – | 23.43 |
| O=C(COc1ccc2c(=O)cc(-c3ccccc3)oc2c1)N/N=C/c1cccc(OCc2csc(-c3ccccc3)n2)c1 | 2.6 | 71.71 | 12100 /mm3 | Active | – | – | 24 |

From ChEMBL document CHEMBL1667748, “Synthesis and anti-inflammatory evaluation of some new acyl-hydrazones bearing 2-aryl-thiazole” (2011)
